From ChEMBL document CHEMBL3259545, “Novel pyrrolobenzoxaboroles: design, synthesis, and biological evaluation against Trypanosoma brucei” (Eur J Med Chem, 2014)
In brackets after ≈: the same amount, converted by molar mass. Activity calls are given as the source filed them. No cut-off for these calls is given here.

Experiments:
[1] = tested on: L929; assay: Cytotoxicity against mouse L929 cells assessed as cell viability after 72 hrs by alamar blue assay; type: cell-based; conditions: L929, 72 h
Summary of the method: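 L929 mouse fibroblasts grown in DMEM with 10% FBS and 1% penicillin/streptomycin, kept sub-confluent. Seeded from a 1 × 10⁴/mL suspension, attached overnight, then medium renewed and DMSO-diluted compounds added. Incubated 72 h at 37 °C, 5% CO₂. Resazurin added for another 3–4 h, fluorescence read at ex 544/em 590 nm.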

[2] = tested on: Trypanosoma brucei brucei; assay: Antitrypanosomal activity against Trypanosoma brucei brucei 427 after 72 hrs by alamar blue assay; type: functional, organism-based; conditions: Trypanosoma brucei, 427, 72 h
Summary of the method: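 Bloodstream T. b. brucei 427 kept in log phase in HMI-9 with 10% FBS, 10% Serum Plus and penicillin/streptomycin, subcultured every 2–3 days. Final density 1.0 × 10⁵/mL with 0.4% DMSO, exposed to serially diluted compounds for 72 h at 37 °C, 5% CO₂. Resazurin added for another 2–4 h, fluorescence read at ex 544/em 590 nm. IC50 from sigmoidal fits of triplicate points.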

[3] = tested on: Trypanosoma brucei brucei; assay: Trypanocidal activity against bloodstream stage of Trypanosoma brucei brucei infected in acute BALB/c mouse assessed as extension of animal survival at 50 mg/kg, ip bid administered for 5 days initiated 24 hrs post infection; type: functional, organism-based; set-up: dose 50 mg/kg
Summary of the method: (§1)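 Female BALB/c mice infected i.p. with 600 T. b. brucei 221 parasites. Starting 24 h after infection, compounds were given i.p. at 50 mg/kg twice daily for 5 days, in 5% ethanol/45% water/50% PEG400. Untreated mice served as controls. Parasitemia was checked by trypan-blue-stained tail-vein blood smears every other day for ten days, then weekly, with survival followed to day 30.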

[4] = tested on: Trypanosoma brucei brucei; assay: Trypanocidal activity against bloodstream stage of Trypanosoma brucei brucei infected in acute BALB/c mouse assessed as clearance of blood parasite on day 30 at 50 mg/kg, ip bid administered for 5 days initiated 24 hrs post infection; type: functional; conditions: route intraperitoneal; summary of the method: as §1
[5] = tested on: Trypanosoma brucei brucei; assay: Trypanocidal activity against bloodstream stage of Trypanosoma brucei brucei infected in acute BALB/c mouse assessed as animal survival rate at 50 mg/kg, ip bid administered for 5 days initiated 24 hrs post infection; type: functional; conditions: route intraperitoneal
Summary of the method: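 Female BALB/c mice infected i.p. with 600 T. b. brucei 221 bloodstream parasites; from 24 h post-infection, dosed 50 mg/kg i.p. twice daily for 5 days in 5% ethanol/45% sterile deionized water/50% PEG400. Parasitaemia was checked on trypan-blue-stained tail-vein blood smears every other day for 10 days, then weekly; survival was followed to day 30.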

Row | IC50 [2] | SMILES | IC50 [1] | Activity [3] | Activity [4] | survival at 50 mg/kg [5]
1 | 0.86 µg/mL (≈ 3.36 µM) | CNC(=O)c1cccn1-c1ccc2c(c1)B(O)OC2 | > 10 µg/mL | – | – | –
2 | 2.89 µg/mL (≈ 8.46 µM) | OB1OCc2ccc(-n3cccc3Sc3ccccc3Cl)cc21 | > 10 µg/mL | – | – | –
3 | > 5 µg/mL | OB1OCc2ccc(-n3cc(Sc4ccc(Cl)cc4)c4ccccc43)cc21 | > 10 µg/mL | – | – | –
4 | 0.16 µg/mL (≈ 0.407 µM) | COc1cc(C(=O)c2ccn(-c3ccc4c(c3)B(O)OC4)c2)cc(OC)c1OC | 1.15 µg/mL (≈ 2.92 µM) | – | – | –
5 | 1.43 µg/mL (≈ 3.84 µM) | O=C(c1ccc(Cl)cc1Cl)c1cccn1-c1ccc2c(c1)B(O)OC2 | > 10 µg/mL | – | – | –
6 | > 5 µg/mL | OB1OCc2ccc(-n3cc(Sc4ccccc4O)c4ccccc43)cc21 | > 10 µg/mL | – | – | –
7 | 0.07 µg/mL (≈ 0.211 µM) | CCc1ccc(C(=O)c2ccn(-c3ccc4c(c3)B(O)OC4)c2)cc1 | > 10 µg/mL | Active | – | –
8 | > 5 µg/mL | OB1OCc2ccc(-n3cc(Sc4ccc(Cl)c(Cl)c4)c4ccccc43)cc21 | > 10 µg/mL | – | – | –
9 | > 5 µg/mL | OB1OCc2ccc(-n3cc(Sc4cccc(Cl)c4)c4ccccc43)cc21 | > 10 µg/mL | – | – | –
10 | 0.56 µg/mL (≈ 2.32 µM) | CC(=O)c1ccn(-c2ccc3c(c2)B(O)OC3)c1 | > 10 µg/mL | – | – | –
11 | 0.11 µg/mL (≈ 0.409 µM) | CCCC(=O)c1ccn(-c2ccc3c(c2)B(O)OC3)c1 | > 10 µg/mL | – | – | –
12 | 0.11 µg/mL (≈ 0.34 µM) | Cc1ccsc1C(=O)c1ccn(-c2ccc3c(c2)B(O)OC3)c1 | > 10 µg/mL | – | – | –
13 | > 5 µg/mL | OB1OCc2ccc(-n3ccc4ccccc43)cc21 | > 10 µg/mL | – | – | –
14 | 0.09 µg/mL (≈ 0.303 µM) | CCCCCC(=O)c1ccn(-c2ccc3c(c2)B(O)OC3)c1 | > 10 µg/mL | – | – | –
15 | 1.85 µg/mL (≈ 6.85 µM) | CCNC(=O)c1cccn1-c1ccc2c(c1)B(O)OC2 | > 10 µg/mL | – | – | –
16 | 2.17 µg/mL (≈ 7.5 µM) | OB1OCc2ccc(-n3ccc(Cc4ccccc4)c3)cc21 | > 10 µg/mL | – | – | –
17 | 0.29 µg/mL (≈ 0.914 µM) | O=C(Cc1ccccc1)c1ccn(-c2ccc3c(c2)B(O)OC3)c1 | > 10 µg/mL | – | – | –
18 | 0.03 µg/mL (≈ 0.08 µM) | CC(=O)OCc1ccc(C(=O)c2ccn(-c3ccc4c(c3)B(O)OC4)c2)cc1 | 10 µg/mL (≈ 26.7 µM) | – | – | –
19 | 0.16 µg/mL (≈ 0.498 µM) | O=C(c1ccc(F)cc1)c1ccn(-c2ccc3c(c2)B(O)OC3)c1 | > 10 µg/mL | – | – | –
20 | 0.19 µg/mL (≈ 0.574 µM) | O=C(CCc1ccccc1)c1ccn(-c2ccc3c(c2)B(O)OC3)c1 | > 10 µg/mL | – | – | –
21 | > 5 µg/mL | O=C(c1ccccc1)c1ccn(-c2ccc3c(c2)C(O)OC3)c1 (stereo not drawn) | 8.18 µg/mL (≈ 26.8 µM) | – | – | –
22 | 0.4 µg/mL (≈ 1.25 µM) | O=C(c1ccc(F)cc1)c1cccn1-c1ccc2c(c1)B(O)OC2 | > 10 µg/mL | – | – | –
23 | 1.98 µg/mL (≈ 9.95 µM) | OB1OCc2ccc(-n3cccc3)cc21 | > 10 µg/mL | – | – | –
24 | 0.17 µg/mL (≈ 0.51 µM) | COc1ccccc1C(=O)c1ccn(-c2ccc3c(c2)B(O)OC3)c1 | > 10 µg/mL | – | – | –
25 | 1.12 µg/mL (≈ 3.01 µM) | O=C(c1ccn(-c2ccc3c(c2)B(O)OC3)c1)c1ccc(Cl)cc1Cl | > 10 µg/mL | – | – | –
26 | 0.06 µg/mL (≈ 0.188 µM) | O=C(c1ccc(O)cc1)c1ccn(-c2ccc3c(c2)B(O)OC3)c1 | > 10 µg/mL | Active | – | –
27 | 3.21 µg/mL (≈ 11.3 µM) | CCCNC(=O)c1cccn1-c1ccc2c(c1)B(O)OC2 | > 10 µg/mL | – | – | –
28 | 4.02 µg/mL (≈ 14.1 µM) | NCCCC(=O)c1ccn(-c2ccc3c(c2)B(O)OC3)c1 | > 10 µg/mL | – | – | –
29 | > 5 µg/mL | O=[N+]([O-])c1ccc(Sc2cn(-c3ccc4c(c3)B(O)OC4)c3ccccc23)cc1 | > 10 µg/mL | – | – | –

Row | SMILES | IC50 [2] | IC50 [1] | Activity [3] | Activity [4] | survival at 50 mg/kg [5]
30 | Nc1ccc(C(=O)c2ccn(-c3ccc4c(c3)B(O)OC4)c2)cc1 | 0.03 µg/mL (≈ 0.0943 µM) | 3.9 µg/mL (≈ 12.3 µM) | – | 100% | 100%
31 | Cc1ccc(C(=O)c2ccn(-c3ccc4c(c3)B(O)OC4)c2)s1 | 0.07 µg/mL (≈ 0.217 µM) | > 10 µg/mL | – | 100% | 100%
